ChEMBL document CHEMBL4024746, “Nonpyrogenic Molecular Adjuvants Based on norAbu-Muramyldipeptide and norAbu-Glucosaminyl Muramyldipeptide: Synthesis, Molecular Mechanisms of Action, and Biological Activities in Vitro and in Vivo” (J Med Chem, 2017)
The source made the active and inactive calls. The calls are words filed in the database; no cut-off is given here.

What was measured:
[1] = test system: Oryctolagus cuniculus; experiment: Pyrogenic activity in Chinchilla rabbit assessed as change in maximum body temperature at 100 nmol/kg, iv using micellar foemulation measured at 30 mins time intervals; type: toxicity, organism-based; conditions: in vivo, 0.5 h
Summary of the method: (§1)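 Standard rabbit pyrogenicity test, three animals per group, iv or modified sc application of free (micellar) or liposomal formulations. Maximum temperature rise (+ΔTmax) summed per group; sum below 1.1 °C classed as nonpyrogenic. Temperature followed a further 24 h for delayed pyrogenicity.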

[2] = target: Nucleotide-binding oligomerization domain-containing protein 2 (Homo sapiens) (UniProt Q9HC29); experiment: Agonist activity at human NOD2 receptor expressed in mouse Raw-Blue reporter cells at 10 uM after 48 hrs by SEAP reporter gene assay; type: cell-based
Summary of the method: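 RAW 264.7-derived RAW-Blue cells carrying an NF-κB/AP-1-inducible SEAP reporter, exposed to compounds at 10 μM for 48 h. Colorimetric SEAP read-out at 650 nm. MDP serves as positive control. ANOVA with Dunnett's test versus untreated cells and versus MDP.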

[3] = target: T1, Nucleotide-binding oligomerization domain-containing protein 1 (Homo sapiens) (UniProt Q9Y239); experiment: Agonist activity at human NOD1 receptor expressed in HEK-Blue reporter cells at 10 uM after 48 hrs by SEAP reporter gene assay; type: cell-based
T1 sequence (whole entry): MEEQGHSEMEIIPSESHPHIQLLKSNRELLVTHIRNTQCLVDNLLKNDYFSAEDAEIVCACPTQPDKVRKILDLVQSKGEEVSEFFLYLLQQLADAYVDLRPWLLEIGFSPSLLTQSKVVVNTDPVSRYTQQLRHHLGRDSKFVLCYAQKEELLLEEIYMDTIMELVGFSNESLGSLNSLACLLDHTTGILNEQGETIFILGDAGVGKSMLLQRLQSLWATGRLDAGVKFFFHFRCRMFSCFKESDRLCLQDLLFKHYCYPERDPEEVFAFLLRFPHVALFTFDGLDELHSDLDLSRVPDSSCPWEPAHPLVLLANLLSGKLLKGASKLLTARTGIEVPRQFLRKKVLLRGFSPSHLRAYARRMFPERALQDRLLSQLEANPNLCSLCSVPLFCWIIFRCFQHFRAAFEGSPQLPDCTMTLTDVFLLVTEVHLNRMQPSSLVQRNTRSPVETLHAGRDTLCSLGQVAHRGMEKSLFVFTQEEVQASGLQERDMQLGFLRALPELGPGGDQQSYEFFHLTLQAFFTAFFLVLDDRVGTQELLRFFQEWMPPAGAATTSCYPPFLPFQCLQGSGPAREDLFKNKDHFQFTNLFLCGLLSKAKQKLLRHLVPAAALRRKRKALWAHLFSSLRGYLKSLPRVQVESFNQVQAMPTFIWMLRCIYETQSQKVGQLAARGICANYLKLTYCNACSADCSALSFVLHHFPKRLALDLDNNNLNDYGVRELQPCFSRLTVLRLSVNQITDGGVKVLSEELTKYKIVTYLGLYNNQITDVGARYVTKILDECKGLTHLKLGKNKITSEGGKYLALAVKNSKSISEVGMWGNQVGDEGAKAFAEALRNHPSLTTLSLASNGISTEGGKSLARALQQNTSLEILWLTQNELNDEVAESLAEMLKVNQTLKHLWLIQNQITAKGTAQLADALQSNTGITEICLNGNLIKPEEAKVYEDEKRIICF
Summary of the method: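 HEK293 cells cotransfected with human NOD1 and an NF-κB/AP-1-inducible SEAP reporter, exposed to compounds at 10 μM for 48 h. SEAP is read at 650 nm with QUANTI-Blue. Diaminopimelic acid derivatives serve as NOD1 positive controls. Dunnett's test is used versus untreated cells.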

[4] = test system: Mus musculus; experiment: Immuno-stimulatory activity in ICR mouse assessed as induction of GM-progenitor cell proliferation in serum at […], sc using liposomal formulation measured after 6 hrs; type: functional, organism-based
Summary of the method: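 Female ICR mice, 3 months old, four per group, given liposomal preparations sc at 100 nmol per dose in 200 μL. Serum collected 6 h later and added to cultured granulocyte–monocyte progenitors. GM-CFU colonies counted, with serum-free cells as baseline. Dunnett's test is used versus the infusion-solution control.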

[5] = test system: Mus musculus; experiment: Adjuvant activity in OspA immunized BALB/c mouse assessed as induction of total Ig antibody production administered id loaded in rOspA proteoliposomes measured 14 days after boost immunization by ELISA; type: functional
Summary of the method: (§2)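 Female BALB/c mice, 6−8 weeks, five per group, immunized id with His-tagged rOspA (endotoxin below 2.5 EU/mg) on metallochelation liposomes (EPC/POPG/DOGS-NTA-Ni/adjuvant 71:19:5:5), 20 μg rOspA per dose; boost 14 days after prime. Pooled sera taken 14 days post-boost, run in duplicate by ELISA on 100 ng/well tag-free rOspA, diluted 1:1000–1:32000; reported as mean OD490 ± SD at 1:8000.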

[6] = target: NACHT, LRR and PYD domains-containing protein 3 (Homo sapiens, UniProt Q96P20); experiment: Agonist activity at NLRP3 in human […] cells assessed as induction of LPS-induced IL-1beta secretion by HEK-Blue reporter cell based assay
Summary of the method: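 THP1-Null cells stimulated with compounds; mature IL-1β released is detected with HEK-Blue IL-1β cells through SEAP reporter activity in the supernatant, read colorimetrically with QUANTI-Blue. ATP serves as positive standard. Untreated HEK-Blue IL-1β cells serve as negative control; comparison by ANOVA with Dunnett's test.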

[7] = test system: Oryctolagus cuniculus; experiment: Pyrogenic activity in New Zealand albino rabbit assessed as change in maximum body temperature at 25 ug/kg, sc using liposomal formulation measured at 30 mins time intervals for 9 to 24 hrs (reference value: 0.2 degC); type: organism-based; conditions: in vivo, 0.025 mg/kg
[8] = test system: Mus musculus; experiment: Adjuvant activity in OspA immunized BALB/c mouse assessed as induction of total IgG1 antibody production administered id loaded in rOspA proteoliposomes measured 14 days after boost immunization by ELISA; type: functional; summary of the method: as §2
[9] = test system: Mus musculus; experiment: Toxicity in BALB/c mouse assessed as irritation at site of drug application administered id loaded in rOspA proteoliposomes; conditions: in vivo, other
Summary of the method: (§3)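 Female BALB/c mice immunized id with rOspA metallochelation proteoliposomes carrying the adjuvant, prime and boost 14 days apart; injection sites inspected for irritation or local reactions.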

[10] = test system: Mus musculus; experiment: Toxicity in BALB/c mouse assessed as local reactions at site of drug application administered id loaded in rOspA proteoliposomes; conditions: in vivo, other; summary of the method: as §3
[11] = target: Nucleotide-binding oligomerization domain-containing protein 2 (Homo sapiens) (UniProt Q9HC29); experiment: Agonist activity at human NOD2 receptor expressed in mouse Raw-Blue reporter cells at 10 uM after 48 hrs in presence of gefitinib by SEAP reporter gene assay; type: cell-based
[12] = target: Nucleotide-binding oligomerization domain-containing protein 2 (Homo sapiens) (UniProt Q9HC29); experiment: Agonist activity at human NOD2 receptor expressed in mouse Raw-Blue reporter cells at 10 uM after 24 hrs in presence of GSK717 by SEAP reporter gene assay
[13] = test system: Oryctolagus cuniculus; experiment: Toxicity in Chinchilla rabbit assessed as weight loss at 100 nmol/kg, iv using micellar formulation measured up to 2 months post dose; type: organism-based; conditions: in vivo
[14] = test system: Oryctolagus cuniculus; experiment: Toxicity in Chinchilla rabbit assessed as skin irritation at 100 nmol/kg, iv using micellar formulation measured up to 2 months post dose; type: organism-based; conditions: in vivo
[15] = Solubility of the compound in ethanol; type: physicochemical
[16] = Solubility of the compound in DMSO; type: physicochemical
[17] = Solubility of the compound in PBS; type: physicochemical; conditions: buffer
[18] = test system: Oryctolagus cuniculus; experiment: Pyrogenic activity in New Zealand albino rabbit assessed as change in maximum body temperature at 100 nmol/kg, sc using liposomal formulation measured at 30 mins time intervals for 9 to 24 hrs (reference value: 0.2 degC); type: toxicity, organism-based; conditions: in vivo; summary of the method: as §1
[19] = test system: Oryctolagus cuniculus; experiment: Toxicity in Chinchilla rabbit assessed as necrosis at site of application at 100 nmol/kg, iv using micellar formulation measured up to 2 months post dose; type: organism-based; conditions: in vivo
[20] = test system: Oryctolagus cuniculus; experiment: Toxicity in Chinchilla rabbit assessed as behavioral changes at 100 nmol/kg, iv using micellar formulation measured up to 2 months post dose; type: organism-based; conditions: in vivo
[21] = test system: Oryctolagus cuniculus; experiment: Toxicity in New Zealand albino rabbit assessed as weight loss at 100 nmol/kg, sc using liposomal formulation measured up to 2 months post dose; type: organism-based; conditions: in vivo
[22] = test system: Oryctolagus cuniculus; experiment: Toxicity in New Zealand albino rabbit assessed as skin irritation at 100 nmol/kg, sc using liposomal formulation measured up to 2 months post dose; type: organism-based; conditions: in vivo
[23] = test system: Oryctolagus cuniculus; experiment: Toxicity in New Zealand albino rabbit assessed as necrosis at site of application at 100 nmol/kg, sc using liposomal formulation measured up to 2 months post dose; type: organism-based; conditions: in vivo
[24] = test system: Oryctolagus cuniculus; experiment: Toxicity in New Zealand albino rabbit assessed as behavioral changes at 100 nmol/kg, sc using liposomal formulation measured up to 2 months post dose; type: organism-based; conditions: in vivo
[25] = test system: Mus musculus; experiment: Adjuvant activity in OspA immunized BALB/c mouse assessed as induction of total IgG2a antibody production administered id loaded in rOspA proteoliposomes measured 14 days after boost immunization by ELISA; type: functional; summary of the method: as §2

Chain of Nucleotide-binding oligomerization domain-containing protein 2 (Homo sapiens) (Q9HC29 whole entry, the tested form may be a part): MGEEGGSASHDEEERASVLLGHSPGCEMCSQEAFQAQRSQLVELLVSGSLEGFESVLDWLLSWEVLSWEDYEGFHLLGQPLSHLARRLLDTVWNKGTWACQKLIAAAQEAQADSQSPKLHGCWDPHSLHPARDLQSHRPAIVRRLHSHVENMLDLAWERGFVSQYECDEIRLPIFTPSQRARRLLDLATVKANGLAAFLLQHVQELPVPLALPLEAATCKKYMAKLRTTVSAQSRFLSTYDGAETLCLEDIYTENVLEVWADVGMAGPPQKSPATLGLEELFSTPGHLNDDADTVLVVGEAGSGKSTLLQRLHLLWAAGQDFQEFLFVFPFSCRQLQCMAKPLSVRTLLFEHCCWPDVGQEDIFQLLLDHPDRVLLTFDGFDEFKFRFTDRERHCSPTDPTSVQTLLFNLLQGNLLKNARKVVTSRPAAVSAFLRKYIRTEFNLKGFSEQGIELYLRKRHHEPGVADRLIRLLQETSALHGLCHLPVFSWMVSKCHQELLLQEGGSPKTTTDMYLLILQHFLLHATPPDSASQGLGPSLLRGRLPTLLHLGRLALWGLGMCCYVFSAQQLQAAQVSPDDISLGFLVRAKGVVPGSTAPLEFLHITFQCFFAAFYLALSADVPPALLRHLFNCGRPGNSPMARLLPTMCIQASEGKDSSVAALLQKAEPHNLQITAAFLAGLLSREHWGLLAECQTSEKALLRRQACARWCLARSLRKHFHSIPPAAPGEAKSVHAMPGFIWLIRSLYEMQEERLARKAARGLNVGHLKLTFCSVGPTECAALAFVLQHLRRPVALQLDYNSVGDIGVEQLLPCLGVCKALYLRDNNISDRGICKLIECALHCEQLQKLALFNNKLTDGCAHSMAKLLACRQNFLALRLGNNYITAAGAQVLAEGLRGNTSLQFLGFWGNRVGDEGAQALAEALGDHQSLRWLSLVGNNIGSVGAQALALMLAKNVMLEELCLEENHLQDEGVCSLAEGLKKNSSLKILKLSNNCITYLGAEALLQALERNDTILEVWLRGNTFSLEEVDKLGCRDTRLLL
Chain of NACHT, LRR and PYD domains-containing protein 3 (Q96P20 whole entry, the tested form may be a part): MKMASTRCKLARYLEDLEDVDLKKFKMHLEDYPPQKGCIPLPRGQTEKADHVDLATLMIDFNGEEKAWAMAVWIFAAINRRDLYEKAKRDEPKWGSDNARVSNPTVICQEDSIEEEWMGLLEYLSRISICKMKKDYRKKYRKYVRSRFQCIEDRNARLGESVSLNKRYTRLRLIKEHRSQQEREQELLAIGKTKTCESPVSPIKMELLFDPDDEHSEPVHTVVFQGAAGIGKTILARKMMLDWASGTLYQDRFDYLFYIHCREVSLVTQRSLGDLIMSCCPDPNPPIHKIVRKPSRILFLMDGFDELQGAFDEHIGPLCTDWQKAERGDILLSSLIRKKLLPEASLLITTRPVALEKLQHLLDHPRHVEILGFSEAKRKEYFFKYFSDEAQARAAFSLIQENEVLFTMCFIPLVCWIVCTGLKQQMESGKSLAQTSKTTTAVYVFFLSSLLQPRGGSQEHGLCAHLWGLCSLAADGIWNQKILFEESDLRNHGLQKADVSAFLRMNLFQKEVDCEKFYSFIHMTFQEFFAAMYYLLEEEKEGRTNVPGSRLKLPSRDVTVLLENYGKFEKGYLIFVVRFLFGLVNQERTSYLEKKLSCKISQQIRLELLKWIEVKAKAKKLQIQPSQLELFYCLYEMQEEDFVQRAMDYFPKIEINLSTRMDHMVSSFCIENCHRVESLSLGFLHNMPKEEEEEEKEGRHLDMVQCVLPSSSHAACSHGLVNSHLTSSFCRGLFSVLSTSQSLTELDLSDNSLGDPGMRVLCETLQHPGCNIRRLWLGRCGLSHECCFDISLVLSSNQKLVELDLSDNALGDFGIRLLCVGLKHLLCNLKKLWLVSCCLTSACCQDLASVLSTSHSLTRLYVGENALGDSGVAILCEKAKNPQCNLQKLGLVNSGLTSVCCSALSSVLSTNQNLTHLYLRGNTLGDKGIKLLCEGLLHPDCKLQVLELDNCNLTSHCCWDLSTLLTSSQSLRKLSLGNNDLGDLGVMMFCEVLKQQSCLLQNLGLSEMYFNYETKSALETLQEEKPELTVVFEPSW

Activity [2] | Activity [3] | Activity [6] | Activity [11] | Activity [12] | SMILES | deltaT [1] [°C] | Activity [4] | Activity [5] | Activity [8] | Activity [9] | Activity [10] | Activity [13] | Activity [14] | deltaT [18] [°C] | Activity [19] | Activity [20] | Activity [21] | Activity [22] | Activity [23] | Activity [24] | other results
Active | inactive | Active | inactive | inactive | CC(=O)N[C@H]1C(O)O[C@H](CO)[C@@H](O)[C@@H]1O[C@H](C)C(=O)N[C@@H](C)C(=O)N[C@H](CCC(=O)O)C(N)=O (some centres not stated) [MURAMYL DIPEPTIDE] | 2.9 | Active | Active | Active | Non-Toxic | Non-Toxic |  |  |  |  |  |  |  |  |  | deltaT [7]: 2.7 °C
Active | inactive | Active | inactive | inactive | CCCCCCCCCCCCCCC(CCCCCCCCCCCCCC)C(=O)N[C@H]1[C@H](O[C@H]2[C@H](OCC(=O)N[C@@H](CC)C(=O)N[C@H](CCC(=O)O)C(N)=O)[C@@H](NC(C)=O)C(O)O[C@@H]2CO)O[C@H](CO)[C@@H](O)[C@@H]1O (some centres not stated) | 0.7 | inactive |  |  |  |  | Non-Toxic | Non-Toxic | 0.5 | Non-Toxic | Non-Toxic | Non-Toxic | Non-Toxic | Non-Toxic | Non-Toxic | solubility [15]: Insoluble; solubility [16]: Soluble; solubility [17]: Soluble
Active | inactive | Active | inactive | inactive | CCCCCCCCCCCCCCC(CCCCCCCCCCCCCC)C(=O)NCCCC[C@H](NC(=O)CC[C@@H](NC(=O)[C@H](CC)NC(=O)CO[C@H]1[C@H](O)[C@@H](CO)OC(O)[C@@H]1NC(C)=O)C(N)=O)C(=O)O (some centres not stated) | 0.7 | Active | Active | Active | Non-Toxic | Non-Toxic | Non-Toxic | Non-Toxic | 0.6 | Non-Toxic | Non-Toxic | Non-Toxic | Non-Toxic | Non-Toxic | Non-Toxic | Activity [25]: Active
